ChEMBL document CHEMBL4513216, “Probing the Open Global Health Chemical Diversity Library for Multistage-Active Starting Points for Next-Generation Antimalarials” (ACS Infect Dis, 2020)

Assay: Toxicity liver stage against HepG2, at 10uM
Format: cell-based
Set-up: test concentration 10 uM, cell line HepG2-A16-CD81EGFP
Details: human, HepG2-A16-CD81EGFP cells; read-out: INHIBITION
Procedure, shortened: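 Uninfected HepG2-A16-CD81EGFP cells, 3 × 10^3 per well, 1536-well, plated on prespotted compound at 10 μM final, parasite-free screening media added to match infected plates; puromycin 10 μM positive, DMSO 0.5% negative; run in parallel with 48 h PbLuc assay at 37 °C, 5% CO2; viability by CellTiter-Glo luminescence, normalized to controls.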

Row | SMILES | cytotoxicity at 10 µM [%]
1 | Cc1cccc(C)c1OCC(=O)NS(=O)(=O)c1c(C)noc1C | -2.28
2 | CC(C)NC(=O)N1CCN(C(=O)C(C)C)CC2(CC(=O)N(C)C2)C1 (stereo not given) | -0.704
3 | Cc1cc(CC(C)Nc2ncnc3cccc(F)c23)[nH]n1 (stereo not given) | 26.4
4 | Cc1ccc(S(=O)(=O)N2CCN(CCC#N)CC2)s1 | -10.8
5 | Cc1c(S(=O)(=O)N2CCOCC2)cc2c(C)cc(=O)n3c2c1CCC3 | 3.36
6 | CN(CCOc1ccc(Br)cc1)Cc1cscn1 | 5.25
7 | O=C(COCc1ccccc1)N1CCCC(n2cncn2)C1 (stereo not given) | -8.6
8 | COc1cc(N2CCCC(c3nccn3Cc3cscn3)C2)nc(N)n1 (stereo not given) | -4.66
9 | CN1C(Cn2cccn2)C[C@@H]2CN(Cc3cccnc3)CC[C@@H]21 (stereo not given in full) | 8.01
10 | Cc1ccsc1CNCCCOc1ccccn1 | -0.575
11 | CCc1nc2ccccc2n1C(CC)C(=O)N(C)Cc1nc(C)c[nH]1 (stereo not given) | -2.53
12 | Cc1[nH]nc(CCC(=O)N2CCc3c(nc[nH]c3=O)C2)c1C | 3.63
13 | CC(C)[C@H]1CN(Cc2ccccn2)C[C@@H]1NC(=O)CC1CCC1 | -2.57
14 | CC(C)(C)c1ccc(=O)n(CN2CCCC(C(F)(F)F)C2)n1 (stereo not given) | -2.19
15 | O=C(NCC(O)c1ccsc1)c1sccc1OC(F)F (stereo not given) | -16
16 | Cc1ccsc1C1CCCCCN1Cc1cn(C)nc1C (stereo not given) | -4.38
17 | O=C(Nc1ccc(CCN2CCOCC2)cc1)C1CCCC1 | -16
18 | Cn1cc(C(=O)NC(Cn2cccn2)C(C)(C)C)cn1 (stereo not given) | -6.36
19 | Cc1nnc2n1CCN(CCS(=O)(=O)c1ccc(Cl)cc1)C2 | -4.53
20 | Cn1ccc(CN2CC(Cc3nccc4cc[nH]c34)C2)n1 | 9.51
21 | CCSCCC(=O)NS(=O)(=O)c1ccc2c(c1)OCCO2 | 0.35
22 | Cc1c(C(=O)N2CC(=O)N(C)C2)nnn1-c1cccc2cccnc12 | 5.64
23 | COCc1ncc(CN2CCC(Oc3ccccc3OC)CC2)cn1 | -1.77
24 | O=C(CCCc1ccccn1)NCC(O)c1c(F)cccc1F (stereo not given) | -7.85
25 | CN(C)c1ccc(NC(=O)N2CCc3sccc3C2)cn1 | -4.16
26 | Cc1n[nH]cc1CNCC(c1cccc(F)c1)N(C)C (stereo not given) | -0.0972
27 | COc1ccc(OC)c(Nc2nc3c(C)nn(C)c3c(=O)n2C)c1 | -2.73
28 | Cc1nn(C)c2c(NCCCn3cccn3)ncnc12 | -0.472

Row | SMILES | cytotoxicity at 10 µM [%]
29 | Cc1ccc(CNCCCNS(C)(=O)=O)c(Br)c1 | 3.36
30 | COCCCN1Cc2cccc(NC(=O)c3ccccc3C)c2C1 | 13.4
31 | COc1ccc(C(=O)N2C[C@@H](CN3CCCCC3)[C@@H](CO)C2)cc1Cl | -0.703
32 | c1cncc(CCc2nc(C3CC3)nn2-c2ccc3c(c2)OCCO3)c1 | -0.833
33 | CN(C)c1ncc(CN2CCOC(C(=O)Nc3ccccc3)C2)cn1 (stereo not given) | -3.14
34 | COc1ccccc1CNC(=O)c1[nH]ncc1Cl | 1.72
35 | Cc1cccc(CN2CCCC3(CCN(C4CCSCC4)C3)C2=O)c1 (stereo not given) | 2.55
36 | CN(Cc1ccccn1)C1CCCN(c2cccnn2)C1 (stereo not given) | -13.4
37 | COC1COC2(CCN(C(=O)c3ncccn3)CC2)C1 (stereo not given) | 6.07
38 | Fc1cnc(N2CCCC3(CCN(Cc4nccs4)C3)C2)nc1 (stereo not given) | -67.9
39 | O=C(c1cc2c(s1)CCOC2)N1CCCC1Cn1cccn1 (stereo not given) | -2.06
40 | O=C(CCCn1nnc(-c2ccc(F)cc2)n1)N1CCOCC(CO)C1 (stereo not given) | 16.2
41 | O=C(Cn1nc2c(cc1=O)CSCC2)N[C@@H](Cc1ccccc1)C(=O)O | -3.14
42 | CNC(=O)C(C)CN(C)C(=O)Nc1cc(-n2cccc2)ccc1F (stereo not given) | -5.28
43 | Cc1cccc(C2CCCN2C(=O)CCS(C)(=O)=O)c1C (stereo not given) | -0.272
44 | COCC(=O)Nc1cc(S(=O)(=O)C(F)(F)F)ccc1OC | 17.3
45 | COCc1cccc(C(=O)N2CCCN(C(=O)OCC(C)C)CC2)c1 | -10
46 | Cc1cnc(C(=O)N2C[C@@H](NS(C)(=O)=O)[C@@H]3OCCC[C@@H]32)cn1 | -89.7
47 | CC(=O)N1CCC[C@H]1C(=O)NCCOc1cccc(Cl)c1 | -8.78
48 | COCC(=O)N1CCCC1c1nccnc1Nc1nc(C)cs1 (stereo not given) | -3.36
49 | Clc1cccnc1OC1CCNCC1 | -10.9
50 | O=c1cc(N2CCCCC2)cnn1C[C@H](O)CO | 2.04
51 | CC(C)(C)n1ncc2c1CCCC2NCc1cccc(C(N)=O)c1 (stereo not given) | -0.25
52 | COCCC(=O)N1C[C@@H](O)[C@H](N2CCN(c3ccccc3)CC2)C1 | 0.046
53 | CN(C)C(=O)COC[C@@]12CCC[C@@H]1CN(C1CCC1)C2 | -1.25
54 | c1cnc(N2C[C@@H]3COC[C@]3(COCC3CCCC3)C2)nc1 | -8.85
55 | CCN1CCC(CC(=O)N2CCCCC2CCn2cccn2)CC1 (stereo not given) | -5.02
